This note sets out measurements from ChEMBL document CHEMBL1140293, “Irreversible inactivation of trypanothione reductase by unsaturated Mannich bases: a divinyl ketone as key intermediate” (J Med Chem, 2005).

Activity calls are given as the source filed them. The rule behind the calls is not given here.

The target of data set [1] is Trypanothione reductase (Trypanosoma cruzi) (UniProt P28593). The data set is described as follows: Inhibition of Trypanosoma cruzei reduced trypanothione reductase at 100 uM. A digest of the protocol: (§1)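 Recombinant T. cruzi TR (0.5 μM) preincubated at 25 °C with inhibitor, with or without 200 μM NADPH, in 40 mM HEPES, 1 mM EDTA, pH 7.5; 5 μL aliquots taken over time into standard assay (100 μM NADPH, 110 μM TS2, A340 decrease). Inhibitor from fresh or stored DMSO stock (stored at 4 °C); half-time at 100 μM. Controls: enzyme+NADPH+DMSO, enzyme+inhibitor without NADPH.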

The next data set has as its system Trypanosoma cruzi. The data set can be described thus: Antiparasitic activity against Trypanosoma cruzi MHOM/CL/00/Tulahuan-LacZ intracellular amastigotes. It counts as functional. As to conditions: read-out: ED50 (the source's name).
Data set [2] deals with Trypanosoma brucei rhodesiense. The data set can be described thus: Antiparasitic activity against Trypanosoma brucei rhodesiense STIB900 blood stream form. Type of data set: functional. As to conditions: read-out: ED50 (the source's name). A digest of the protocol:
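Bloodstream-form parasites treated for 3 days; viability by tetrazolium salt colorimetric assay with pentamidine isethionate reference; ED50 derived by sigmoidal regression.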

A further data set deals with Leishmania donovani. The data set can be described thus: Antiparasitic activity against Leishmania donovani MHOM/ET/67/HU3 intracellular amastigotes. It counts as functional. As to conditions: read-out: ED50 (the source's name).
Data set [3] deals with Trypanothione reductase (Trypanosoma cruzi) (UniProt P28593). The data set can be described thus: Inactivation of Trypanosoma cruzei trypanothione reductase at 200 uM. Summed up: as §1
A further data set has as its system Plasmodium falciparum. The data set can be described thus: Antiparasitic activity against chloroquine-sensitive Plasmodium falciparum 3D7 in erythrocytes. As to conditions: read-out: ED50 (the source's name). Type of data set: functional.
For data set [4], the target named is Trypanothione reductase (Trypanosoma cruzi) (UniProt P28593). The data set is described as follows: Inhibition of reduced Trypanosoma cruzei trypanothione reductase at freshly prepared 100 uM. A digest of the protocol:
as §1

The nature of data set [5]: Cytotoxicity against human KB cells by Alamar blue assay. It counts as cell-based. As to conditions: read-out: ED50 (the source's name). Summed up: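 Human oral pharyngeal carcinoma KB cells; Alamar Blue read-out with podophyllotoxin positive control; ED50 calculated relative to blanks and untreated controls.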
A short description of data set [6]: Toxicity in macrophages at >=156 uM. It counts as cell-based. As to conditions: human, macrophage.
Data set [7] deals with T1, Glutathione reductase, mitochondrial (Homo sapiens, UniProt P00390).
T1 sequence (P00390 whole entry): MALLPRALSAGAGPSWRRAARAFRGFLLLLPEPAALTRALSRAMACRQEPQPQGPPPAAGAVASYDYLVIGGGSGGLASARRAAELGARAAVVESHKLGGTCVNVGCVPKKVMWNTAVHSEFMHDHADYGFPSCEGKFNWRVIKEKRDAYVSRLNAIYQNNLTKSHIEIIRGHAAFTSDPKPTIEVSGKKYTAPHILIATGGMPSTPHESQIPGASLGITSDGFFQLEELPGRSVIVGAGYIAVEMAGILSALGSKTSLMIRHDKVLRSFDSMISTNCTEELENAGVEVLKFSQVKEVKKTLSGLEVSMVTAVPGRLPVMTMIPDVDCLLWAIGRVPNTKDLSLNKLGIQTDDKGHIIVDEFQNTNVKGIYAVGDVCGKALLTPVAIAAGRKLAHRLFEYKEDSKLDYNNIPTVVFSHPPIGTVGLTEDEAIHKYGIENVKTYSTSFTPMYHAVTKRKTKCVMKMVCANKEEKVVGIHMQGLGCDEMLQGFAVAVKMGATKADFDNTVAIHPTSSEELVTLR
The data set is described as follows: Inhibition of human glutathione reductase in presence of 50 uM GSSG substrate. Summed up:
(§2)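 Direct assay at 25 °C, NADPH oxidation at 340 nm, 100 μM NADPH, 1% DMSO; six to eight inhibitor levels 0–100 μM, duplicate. TR: 100 μM TS2, 100 mM phosphate pH 7.0. GR (human): 500 or 50 μM GSSG, 100 mM potassium phosphate pH 7.0, 200 mM KCl. P. falciparum TrxR: 34 μM D. melanogaster thioredoxin-2, 100 mM phosphate pH 7.4, 2 mM EDTA.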

Data set [8] can be described thus: Inhibition of Plasmodium falciparum thioredoxin reductase after 5 min pre-incubation with NADPH in presence of 34 uM thioredoxin 2 substrate. Summed up: (§3)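 Enzyme (T. cruzi TR, human GR or P. falciparum TrxR) preincubated 5 min at 25 °C with 160 μM NADPH and 0–20 μM inhibitor, 2% DMSO, 50 μL; 5 μL aliquot into respective standard assay with substrate at 5× Km (100 μM TS2, 500 μM GSSG, 34 μM thioredoxin-2), residual activity at 340 nm.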

Data set [9] is described as follows: Inhibition of Plasmodium falciparum thioredoxin reductase in presence of 34 uM thioredoxin 2 substrate. Summed up: as §2
The target in data set [10] is T2, Trypanothione reductase (Trypanosoma cruzi, UniProt P28593). The data set is described as follows: Inhibition of Trypanosoma cruzi trypanothione reductase after 5 mins pre-incubation with NADPH in presence of 100 uM TS2 substrate. A digest of the protocol:
as §3

Data set [11] addresses T2, Trypanothione reductase. The data set can be described thus: Inhibition of Trypanosoma cruzi trypanothione reductase in presence of 100 uM TS2 substrate. A digest of the protocol: as §2
Data set [12] deals with T1, Glutathione reductase, mitochondrial. The data set can be described thus: Inhibition of human glutathione reductase after 5 mins pre-incubation with NADPH in presence of 500 uM GSSG substrate. Summed up: as §3
The target is the same in data set [13]. The data set can be described thus: Inhibition of human glutathione reductase in presence of 500 uM GSSG substrate. Summed up:
as §2

Data set [14] has as its target Trypanothione reductase (Trypanosoma cruzi) (UniProt P28593). The data set can be described thus: Inactivation of Trypanosoma cruzei reduced trypanothione reductase at 100 uM stored compound. Also noted: scale not given: the % may be the effect or the level left. Summed up: as §1
Data set [15] shares this target. The data set is described as follows: Inhibition of Trypanosoma cruzei trypanothione reductase at 5 uM stored compound within 5 mins. A digest of the protocol: as §1
Data set [16] has the same target. The data set can be described thus: Inhibition of Trypanosoma cruzei reduced trypanothione reductase at 5 uM freshly prepared compound within less than 5 mins. Summed up:
as §1

For data set [17] the target is unchanged. The data set can be described thus: Inactivation of Trypanosoma cruzei reduced trypanothione reductase at 100 uM freshly prepared compound. Further details: scale not given: the % may be the effect or the level left. A digest of the protocol: as §1

Chain of Trypanothione reductase (Trypanosoma cruzi) (P28593 whole entry, looked up): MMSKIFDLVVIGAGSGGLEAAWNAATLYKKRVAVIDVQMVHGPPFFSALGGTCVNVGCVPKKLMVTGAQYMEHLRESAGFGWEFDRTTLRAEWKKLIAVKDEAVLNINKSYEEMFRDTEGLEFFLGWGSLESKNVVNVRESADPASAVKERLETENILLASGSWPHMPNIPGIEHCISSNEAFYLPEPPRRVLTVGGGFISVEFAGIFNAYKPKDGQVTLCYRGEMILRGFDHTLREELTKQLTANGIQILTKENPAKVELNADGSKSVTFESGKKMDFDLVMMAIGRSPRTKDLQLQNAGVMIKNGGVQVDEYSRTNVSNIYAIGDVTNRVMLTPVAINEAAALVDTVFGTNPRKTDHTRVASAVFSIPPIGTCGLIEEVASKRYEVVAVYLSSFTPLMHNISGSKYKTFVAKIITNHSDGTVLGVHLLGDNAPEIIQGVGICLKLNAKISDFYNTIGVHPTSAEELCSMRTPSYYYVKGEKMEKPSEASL
T2 sequence (P28593 whole entry): as the sequence (P28593 whole entry, looked up) above

On to `O=C1C=CC(c2ccccc2Cl)C1` (centres undefined), for which the outcome in data set [1] was inactive.
Regarding `N=C(N)c1ccc(OCCCCCOc2ccc(C(=N)N)cc2)cc1` [PENTAMIDINE], the EC50 with Trypanosoma cruzi is 4.2 µM; in [2], 0.0001 µM; in the data set on Leishmania donovani, 28.9 µM.
On to `CN(C)CC(C)(C)C(=O)/C=C/c1ccccc1Cl`, for which the result in data set [3] was inactive.
Regarding `O=C(Cn1ccnc1[N+](=O)[O-])NCc1ccccc1` [BENZNIDAZOLE], in the data set with Trypanosoma cruzi, the EC50 worked out at 4.2 µM.
As for `CCN(CC)CCCC(C)Nc1ccnc2cc(Cl)ccc12` (centres undefined) [CHLOROQUINE], the EC50 in the data set on Plasmodium falciparum stood at 0.0058 µM.
With `O=C(/C=C/c1ccccc1Cl)CCN1CCOCC1`, the T1/2 in [4] was found to be 2 min.
For the compound `COc1cc([C@@H]2c3cc4c(cc3[C@H](O)[C@H]3COC(=O)[C@H]23)OCO4)cc(OC)c1OC` [PODOFILOX], in data set [5], the CC50 was found to be 0.07 µM.
Turning to `C=CC(=O)/C=C/c1ccccc1Cl`, the Activity result in [6] was “Toxic”. The half-inhibitory concentration (IC50) in [7] is 18.5 µM; in [8], 0.4 µM; in data set [9], 3.7 µM; at Trypanothione reductase [10], 2 µM; at Trypanothione reductase [11] it was 8 µM; in data set [12], 5 µM. For the same compound, the half-maximal inhibitory concentration (IC50) in data set [13] came to 190 µM. Further, the EC50 is 12.5 µM in the data set on Trypanosoma cruzi, 1.9 µM in [2], 68 µM with Leishmania donovani and 46.7 µM with Plasmodium falciparum. Also, the CC50 in data set [5] was determined as 1230 µM. Moreover, the T1/2 in data set [4] was less than 0.75 min.
On to `O=C(/C=C/c1ccccc1Cl)CCN1CCCCC1`, for which the EC50 in the data set on Trypanosoma cruzi worked out at 11.8 µM; in data set [2] it was 0.8 µM; in the data set with Leishmania donovani it was 13 µM; in the data set on Plasmodium falciparum, 16.2 µM. Moreover, the CC50 in data set [5] is 7.3 µM. For the same compound, the T1/2 in [4] is 7.5 min.
On to `CN(C)CCC(=O)/C=C/c1ccccc1Cl`, for which the Activity in data set [14] and in [17] was more than 99% each time. Further, the figures for the inhibition in data set [15] and in [16] were 70% and 30%, respectively. In addition, the EC50 with Trypanosoma cruzi turned out to be 8.7 µM; in data set [2] it was 1.8 µM; in the data set with Leishmania donovani it was 41.6 µM; in the data set on Plasmodium falciparum, 27 µM. Besides, the CC50 in data set [5] is 14.2 µM. The compound further gave a T1/2 in [4] of 8.6 min.
